According to ChEMBL document CHEMBL1131461 (J Med Chem, 1998):
Where a chain is given by its changes, count along the chain named.

Experiments:
Mus musculus [1] = test: Intraperitoneal dose of 10 mg/Kg was tested for salivation in mice expressed as score.; type: functional
In short: (§1)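 Male Cr1:CF1RBR mice, 20–30 g, in groups of five. Compound dissolved in distilled water, given ip at 10 mg/kg. Salivation and tremor scored 30 min after dosing on a 0–2 scale (0 = no effect, 1 = moderate, 2 = marked).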

[2] = biological target: T1, Muscarinic acetylcholine receptor M1 (Rattus norvegicus, UniProt P08482); test: Binding affinity for muscarinic acetylcholine receptor M1 using [3H]oxotremorine-M (Oxo-M) radioligand in rat hippocampus membranes; type: cell membranes, Membrane
T1 sequence (P08482 whole entry): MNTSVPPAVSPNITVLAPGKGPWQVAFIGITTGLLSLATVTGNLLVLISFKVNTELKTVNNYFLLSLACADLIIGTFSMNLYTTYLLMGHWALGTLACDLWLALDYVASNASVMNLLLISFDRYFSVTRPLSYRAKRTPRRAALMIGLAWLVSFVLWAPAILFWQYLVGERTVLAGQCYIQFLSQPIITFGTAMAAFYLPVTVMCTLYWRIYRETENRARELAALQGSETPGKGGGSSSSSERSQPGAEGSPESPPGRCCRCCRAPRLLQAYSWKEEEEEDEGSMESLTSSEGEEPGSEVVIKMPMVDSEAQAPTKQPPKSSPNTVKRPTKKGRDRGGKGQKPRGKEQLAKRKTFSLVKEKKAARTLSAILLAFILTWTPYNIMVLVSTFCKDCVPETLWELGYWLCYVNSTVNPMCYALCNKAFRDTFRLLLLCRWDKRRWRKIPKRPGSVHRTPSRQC

[3] = biological target: T1, Muscarinic acetylcholine receptor M1; test: Binding affinity for muscarinic acetylcholine receptor M1 using [3H]pirenzepine (Pz) radioligand in rat hippocampus membranes.; type: cell membranes
[4] = biological target: T2, Muscarinic acetylcholine receptor M1 (Homo sapiens, UniProt P11229); test: Effective concentration required for stimulation of phosphoinositol (PI) hydrolysis in the A9 L cell line transfected with the Muscarinic acetylcholine receptor M1.; type: functional, cell-based, A9L
T2 sequence (P11229 whole entry): T1 sequence (P08482 whole entry) with V5A, S254T, S309P, K320R, G337A, V413I

Mus musculus [5] = test: Compound at an intraperitoneal dose of 10 mg/Kg was tested for salivation in mice expressed as score; type: functional; in short: as §1
Mus musculus [6] = test: Compound at an intraperitoneal dose of 10 mg/Kg was tested for salivation in mice expressed as score; 2=Marked salivation or tremor; type: functional; in short: as §1
Mus musculus [7] = test: Compound at an intraperitoneal dose of 10 mg/Kg was tested for salivation in mice expressed as score; 1=Moderate salivation or tremor; type: functional; in short: as §1

SMILES | Score (Mus musculus [1]) | IC50 [2] [µM] | IC50 [3] [µM] | EC50 [4] [µM] | Score (Mus musculus [5]) | Score (Mus musculus [6]) | Score (Mus musculus [7])
Clc1nsnc1OC1CN2CCC1CC2 (configuration not stated) | 0 | 0.0985 | 0.0635 |  |  |  | 
CCCCOc1nsnc1OC1CNC1 | 0 | 0.105 |  | 6.2 |  |  | 
CCCCCSc1nsnc1OC1CN2CCC1CC2 (stereo in doubt; 18g) |  | 0.0014 | 0.0027 | 0.136 | 1.2 |  | 
CCCCOc1nsnc1OC1CN2CCC1CC2 (configuration not stated) |  | 0.0107 | 0.0423 | 0.102 | 0.4 |  | 
CCCCOc1nccnc1OC1CN2CCC1CC2 (configuration not stated) | 0 | 0.0382 | 0.0223 |  |  |  | 
CCCSc1nsnc1OC1CN2CCCC1C2 (stereo in doubt; 28) |  | 0.00038 | 0.00055 | 0.001 |  | 2 | 
c1nsnc1OC1CN2CCC1CC2 (configuration not stated) | 0 | 0.537 | 0.833 |  |  |  | 
CCCSc1nsnc1C1CN2CCC1C2 (stereo in doubt; 41) |  | 0.0006 |  |  |  |  | 
CCCCCOc1nsnc1OC1CN2CCC1CC2 (configuration not stated) | 0 | 0.0127 | 0.0477 | 0.165 |  |  | 
CCCSc1nsnc1OC1CN2CCC1C2 (stereo in doubt; 26) |  | 0.00076 | 0.0044 | 0.0019 |  | 2 | 
CCCSc1nsnc1OC1CN2CCC1C2 (stereo in doubt; 32) |  | 0.0055 | 0.0667 | 0.162 | 1.8 |  | 
CCCSc1nsnc1O[C@@H]1CC2CCN(C2)C1 (stereo in doubt; 33) | 0 | 0.015 | 0.02 |  |  |  | 
CCCSc1nsnc1O[C@@H]1CC2CCN(C2)C1 (stereo in doubt; 27) |  | 0.0028 | 0.007 |  | 0.2 |  | 
CCCSc1nsnc1OC1CN2CCCC1C2 (stereo in doubt; 34) | 0 | 0.179 | 0.033 |  |  |  | 
CCCCOc1nonc1OC1CN2CCC1CC2 (configuration not stated) | 0 | 0.252 | 0.091 |  |  |  | 
CCOc1nsnc1OC1CN2CCC1CC2 (configuration not stated) | 0 | 0.02 | 0.0655 |  |  |  | 
CCCCOc1nsnc1OC1CCNC1 (configuration not stated) | 0 | 0.158 | 0.361 | 4.87 |  |  | 
COc1nsnc1OC1CN2CCC1CC2 (configuration not stated) | 0 | 0.201 | 0.155 |  |  |  | 

SMILES | Score (Mus musculus [1]) | IC50 [2] [µM] | IC50 [3] [µM] | EC50 [4] [µM] | Score (Mus musculus [5]) | Score (Mus musculus [6]) | Score (Mus musculus [7])
CCCSc1nsnc1C1CN2CCC1C2 (stereo in doubt; 40) |  | 0.0058 |  |  |  |  | 
CCCCCSc1nsnc1OC1CN2CCC1CC2 (stereo in doubt; 18f) | 0 | 0.0064 | 0.0037 |  |  |  | 
CCCOc1nsnc1OC1CN2CCC1CC2 (configuration not stated) | 0 | 0.0125 | 0.0445 |  |  |  | 
CCCCOc1nsnc1OCCN(C)C | 0 | 0.0675 | 0.0685 |  |  |  | 
CCCSc1nsnc1OC12CCCN(CC1)C2 (configuration not stated) | 0 | 0.0052 | 0.0068 |  |  |  | 
CCCCSc1nsnc1OC1CN2CCC1CC2 (configuration not stated) |  | 0.0025 | 0.005 | 0.0223 |  |  | 1
CC(=O)OC1CN2CCC1CC2 (configuration not stated) [ACECLIDINE] |  |  |  |  |  | 2 | 
CSc1nsnc1OC1CN2CCC1CC2 (configuration not stated) |  | 0.0175 | 0.0425 |  | 0.4 |  | 
CCCCCCOc1nsnc1C1=CCCN(C)C1 [XANOMELINE] | 0 |  |  |  |  |  | 
CCCSc1nsnc1OC1CN2CCC1CC2 (configuration not stated) |  | 0.0029 | 0.021 | 0.431 | 0.8 |  | 
CCCCCSc1nsnc1OC1CN2CCC1CC2 (stereo in doubt; 18e) |  | 0.0044 | 0.009 | 0.433 | 0.6 |  | 
CCCCCCSc1nsnc1OC1CN2CCC1CC2 (configuration not stated) |  | 0.0076 | 0.0284 | 0.225 |  |  | 1
CCCCOc1nsnc1OCC[N+](C)(C)C | 0 | 0.036 | 0.041 |  |  |  | 
CSCCc1nsnc1OC1CN2CCC1CC2 (configuration not stated) | 0 | 0.0587 | 0.066 |  |  |  | 
CCSc1nsnc1OC1CN2CCC1CC2 (configuration not stated) | 0 | 0.0065 | 0.02 |  |  |  | 
CCCCOc1nsnc1OC1CCN(C)C1 (configuration not stated) | 0 | 0.042 | 0.044 |  |  |  | 
CCCCCCOc1nsnc1OC1CN2CCC1CC2 (configuration not stated) |  | 0.0117 | 0.042 | 0.259 | 0.2 |  | 
CCSCc1nsnc1OC1CN2CCC1CC2 (configuration not stated) | 0 | 0.0665 | 0.079 |  |  |  | 
